# ChEMBL document CHEMBL3792300, “Tuning Side Arm Electronics in Unsymmetrical Cyclotriazadisulfonamide (CADA) Endoplasmic Reticulum (ER) Translocation Inhibitors to Improve their Human Cluster of Differentiation 4 (CD4) Receptor Down-Modulating Potencies” (J Med Chem, 2016)
# Legend:
# [1] = system: Human immunodeficiency virus 1; assay: Antiviral activity against CXCR4 using HIV-1 NL4.3 infected in human MT4 cells assessed as reduction of viral replication preincubated for 15 mins with cells followed by viral infection measured after 4 days by MTS/PES method; format: functional, organism-based; conditions: Human immunodeficiency virus 1, NL4.3, MT4
# Procedure, shortened: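 MT-4 T cells at 3.75×10⁵ cells/mL in RPMI 1640 with 10% FBS and 2 mM L-glutamine, exposed to compounds for 15 min, then infected with HIV-1 NL4.3 (30 pg/well) at 37 °C. After 4 days, viability by MTS/PES absorbance at 490 and 700 nm, used to derive IC50 for viral replication. Mean ± SD, n = 2 or 3.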
# [2] = Binding affinity to human CD4 signal peptide expressed in CHO cells assessed as down-modulation of YFP-fused CD4 expression after 24 hrs by flow cytometric analysis; format: cell-based
# Procedure, shortened: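 CHO cells stably expressing human CD4 fused C-terminally to YFP, treated 24 h at 37 °C with 1:5 serial dilutions. Washed, fixed in 1% formaldehyde, flow cytometry with 488 nm excitation and YFP in FL-1. YFP median fluorescence as % of untreated cells after subtracting non-transfected background. IC50 = 50% decrease; mean ± SD, n ≥ 3.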
# MT4 = assay: Cytotoxicity against human MT4 cells after 48 hrs by MTS/PES method; format: cell-based; conditions: mt4, 48 h
# Procedure, shortened: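 MT-4 cells at 10⁴ per well in DMEM with 10% FBS and 10 mM HEPES, incubated with compounds 48 h at 37 °C. Viability by MTS/PES; CC50 taken as the concentration reducing viability by 50%.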
# CHO = assay: Binding affinity to human CD4 signal peptide expressed in CHO cells assessed as down-modulation of YFP-fused CD4 expression at 50 uM after 24 hrs by flow cytometric analysis; format: cell-based
# Procedure, shortened: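 Stably CD4-YFP-expressing CHO cells, 24 h at 37 °C, 50 μM as the highest concentration tested. Washed, fixed in 1% formaldehyde, YFP read by flow cytometry (488 nm, FL-1). Median fluorescence versus untreated cells, background of non-transfected cells subtracted. Given as % CD4 down-modulation at 50 μM.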
IC50 [2],pIC50 [2],Structure (SMILES),IC50 [1],CC50 (MT4),Activity (CHO)
0.7 µM,6.15,C=C1CN(S(=O)(=O)c2ccc(C)cc2)CCCN(Cc2ccccc2)CCCN(S(=O)(=O)c2ccccc2[N+](=O)[O-])C1.Cl,27.7 µM,> 150 µM,–
1.08 µM,5.97,C=C1CN(S(=O)(=O)c2ccc(C)cc2)CCCN(Cc2ccccc2)CCCN(S(=O)(=O)N2CCOCC2)C1.Cl,8.99 µM,> 150 µM,–
0.79 µM,6.1,C=C1CN(S(=O)(=O)c2ccc(C)cc2)CCCN(Cc2ccccc2)CCCN(S(=O)(=O)c2cccc(N(C)C)c2)C1.Cl,> 50 µM,> 150 µM,–
2.02 µM,5.69,C=C1CN(S(=O)(=O)c2ccc(C)cc2)CCCN(Cc2ccccc2)CCCN(S(=O)(=O)c2cccc([N+](=O)[O-])c2)C1.Cl,> 50 µM,> 150 µM,–
> 50 µM,–,C=C1CN(S(=O)(=O)c2ccc(C)cc2)CCCN(CC2CCCCC2)CCCN(S(=O)(=O)c2ccc(OCCCN)cc2)C1,–,11.6 µM,–
1 µM,–,C=C1CN(S(=O)(=O)c2ccc(C)cc2)CCCN(CC2CCCCC2)CCCN(S(=O)(=O)c2ccc(N)cc2)C1,> 10 µM,10.6 µM,–
1.2 µM,5.92,C=C1CN(S(=O)(=O)c2ccc(C)cc2)CCCN(Cc2ccccc2)CCCN(S(=O)(=O)c2ccc(OC(F)(F)F)cc2)C1.Cl,3.26 µM,> 150 µM,–
5.25 µM,5.28,C=C1CN(S(=O)(=O)c2ccc(C)cc2)CCCN(Cc2ccccc2)CCCN(S(=O)(=O)c2ccc([N+](=O)[O-])cc2)C1.Cl,35.9 µM,> 150 µM,–
1.06 µM,5.97,C=C1CN(S(=O)(=O)c2ccc(C)cc2)CCCN(Cc2ccccc2)CCCN(S(=O)(=O)c2ccc3c(c2)OCO3)C1.Cl,14.2 µM,> 150 µM,–
0.31 µM,6.51,C=C1CN(S(=O)(=O)c2ccc(C)cc2)CCCN(Cc2ccccc2)CCCN(S(=O)(=O)c2ccc(OC)c(OC)c2)C1.Cl,0.86 µM,> 150 µM,–
0.75 µM,–,C=C1CN(S(=O)(=O)c2ccc(C)cc2)CCCN(CC2CCCCC2)CCCN(S(=O)(=O)c2ccc(OCCCN3C(=O)c4ccccc4C3=O)cc2)C1,–,32.2 µM,–
0.15 µM,–,C=C1CN(S(=O)(=O)c2ccc(C)cc2)CCCN(CC2CCCCC2)CCCN(S(=O)(=O)c2ccc(OC)cc2)C1,0.49 µM,99 µM,–
0.17 µM,6.77,C=C1CN(S(=O)(=O)c2ccc(C)cc2)CCCN(Cc2ccccc2)CCCN(S(=O)(=O)c2ccc(N(C)C)cc2)C1.Cl,0.62 µM,> 150 µM,–
0.23 µM,6.64,C=C1CN(S(=O)(=O)c2ccc(C)cc2)CCCN(Cc2ccccc2)CCCN(S(=O)(=O)c2ccc(SC)cc2)C1.Cl,1.44 µM,> 150 µM,–
3.78 µM,–,C=C1CN(C(=O)c2ccc(C)cc2)CCCN(Cc2ccccc2)CCCN(S(=O)(=O)c2ccc(C)cc2)C1,3.95 µM,19.9 µM,–
3.58 µM,5.45,C=C1CN(S(=O)(=O)c2ccc(C)cc2)CCCN(Cc2ccccc2)CCCN(S(=O)(=O)c2ccc(O)cc2)C1.Cl,2.84 µM,13.6 µM,–
7.32 µM,–,C=C1CN(C(=O)c2ccccc2)CCCN(Cc2ccccc2)CCCN(S(=O)(=O)c2ccc(C)cc2)C1,> 10 µM,15.8 µM,–
1.1 µM,–,C=C1CN(S(=O)(=O)c2ccc(C)cc2)CCCN(CC2CCCCC2)CCCN(S(=O)(=O)c2ccc(OCCCC)cc2)C1,1.95 µM,13.2 µM,–
2.12 µM,5.66,C=C1CN(S(=O)(=O)c2ccc(C)cc2)CCCN(Cc2ccccc2)CCCN(S(=O)(=O)c2ccccc2N)C1.Cl,6.93 µM,70.3 µM,–
3.17 µM,5.5,C=C1CN(S(=O)(=O)c2ccc(C)cc2)CCCN(Cc2ccccc2)CCCN(S(=O)(=O)c2ccn(C)c2)C1.Cl,> 50 µM,> 150 µM,–
2.42 µM,5.62,C=C1CN(S(=O)(=O)c2ccc(C)cc2)CCCN(Cc2ccccc2)CCCN(S(=O)(=O)c2ccc(N)cc2)C1.Cl,7.72 µM,63.4 µM,–

# The remaining lines, values behind:
Structure (SMILES),IC50 [2],pIC50 [2],IC50 [1],CC50 (MT4),Activity (CHO)
C=C1CN(S(=O)(=O)c2ccccc2)CCCN(Cc2ccccc2)CCCN(S(=O)(=O)c2ccc(C)cc2)C1.Cl,1.46 µM,5.84,> 50 µM,> 150 µM,–
C=C1CN(S(=O)(=O)c2ccc(C)cc2)CCCN(CC2CCCCC2)CCCN(S(=O)(=O)c2ccc(N(C)C)cc2)C1,0.063 µM,–,0.18 µM,44 µM,–
C=C1CN(S(=O)(=O)c2ccc(C)cc2)CCCN(CC2CCCCC2)CCCN(S(=O)(=O)c2ccc(O)cc2)C1,1.14 µM,–,–,> 150 µM,–
C=C1CN(S(=O)(=O)c2ccc(C)cc2)CCCN(Cc2ccccc2)CCCN(S(=O)(=O)c2ccc(OC)cc2OC)C1.Cl,1.35 µM,5.87,7 µM,> 150 µM,–
C=C1CN(S(=O)(=O)c2ccc(C)cc2)CCCN(Cc2ccccc2)CCCN(S(=O)(=O)c2ccc(F)cc2)C1.Cl,0.92 µM,6.04,4.66 µM,> 150 µM,–
C=C1CN(C(=O)c2ccc([N+](=O)[O-])cc2)CCCN(Cc2ccccc2)CCCN(S(=O)(=O)c2ccc(C)cc2)C1,> 50 µM,–,> 50 µM,> 150 µM,39%
C=C1CN(S(=O)(=O)c2ccc(C)cc2)CCCN(CC2CCCCC2)CCCN(S(=O)(=O)c2ccc(-n3cccc3)cc2)C1,0.18 µM,–,1.25 µM,48 µM,–
C=C1CN(S(=O)(=O)c2ccc(C)cc2)CCCN(Cc2ccccc2)CCCN(S(=O)(=O)c2ccc(OC)cc2)C1.Cl,0.29 µM,6.54,0.55 µM,> 150 µM,–
C=C1CN(S(=O)(=O)c2ccc(C)cc2)CCCN(CC2CCCCC2)CCCN(S(=O)(=O)c2ccc(OCC)cc2)C1,0.19 µM,–,0.62 µM,19.6 µM,–
C=C1CN(S(=O)(=O)c2ccc(C)cc2)CCCN(Cc2ccccc2)CCCN(S(=O)(=O)c2cccc(N)c2)C1.Cl,1.02 µM,5.99,6.22 µM,> 150 µM,–
C=C1CN(S(=O)(=O)c2ccc(C)cc2)CCCN(Cc2ccccc2)CCCN(S(=O)(=O)c2ccc(C)cc2)C1,–,6.4,–,–,–
C=C1CN(C(=O)c2ccc(N)cc2)CCCN(Cc2ccccc2)CCCN(S(=O)(=O)c2ccc(C)cc2)C1,> 50 µM,–,> 10 µM,13.7 µM,–
C=C1CN(C(=O)c2ccc(OC)cc2)CCCN(Cc2ccccc2)CCCN(S(=O)(=O)c2ccc(C)cc2)C1,4.22 µM,–,3.86 µM,23.6 µM,–
C=C1CN(S(=O)(=O)c2ccc(C)cc2)CCCN(Cc2ccccc2)CCCN(S(=O)(=O)N(C)C)C1,1.58 µM,–,12.8 µM,> 150 µM,–
C#CCOc1ccc(S(=O)(=O)N2CCCN(Cc3ccccc3)CCCN(S(=O)(=O)c3ccc(C)cc3)CC(=C)C2)cc1.Cl,0.46 µM,6.34,0.55 µM,> 150 µM,–
C=C1CN(S(=O)(=O)c2ccc(C)cc2)CCCN(Cc2ccccc2)CCCN(S(=O)(=O)c2ccc(OC(=S)N(C)C)cc2)C1.Cl,6.28 µM,5.2,> 50 µM,106 µM,–
C=C1CN(S(=O)(=O)c2ccc(C)cc2)CCCN(Cc2ccccc2)CCCN(S(=O)(=O)c2ccc3ccccc3c2)C1.Cl,0.55 µM,6.26,1.35 µM,> 150 µM,–
C=C1CN(S(=O)(=O)c2ccc(C)cc2)CCCN(CC2CCCCC2)CCCN(S(=O)(=O)c2ccc(N3CCOCC3)cc2)C1,0.13 µM,–,0.36 µM,> 150 µM,–
C=C1CNCCCN(Cc2ccccc2)CCCN(S(=O)(=O)c2ccc(C)cc2)C1,> 50 µM,–,–,> 150 µM,20%
